Laboratory results published in ChEMBL document CHEMBL1137880, “Synthesis and GABA receptor potency of 3-thiomethyl-4-(hetero)aryl-5-amino-1-phenylpyrazoles” (Bioorg Med Chem Lett, 2004).

Key:
[1] = test system: GABA-A receptor; anion channel; assay: In vitro insecticidal activity as inhibition of [3H]EBOB binding to Gamma-aminobutyric acid GABA-A receptor of housefly neuronal membranes; IA denotes inactive; parameters: species or system Musca domestica
[2] = test system: GABA-A receptor; anion channel; assay: In vitro insecticidal activity as inhibition of [3H]EBOB binding to Gamma-aminobutyric acid GABA-A receptor of housefly neuronal membranes; NI denotes negative inhibition; parameters: species or system Musca domestica
[3] = molecular target: GABA-A receptor; anion channel (Mus musculus) (UniProt Q8BHJ7+P26048+Q8QZW7+P50571+Q9R0Y8+P22723+A2AMW3+P62812+Q9JLF1+P26049+P22933+Q9D6F4+P63080+P27681+P16305); assay: Ratio of binding affinity for mouse brain Gamma-aminobutyric acid receptor and housefly Gamma-aminobutyric acid receptor
[4] = In vivo percent mortality of cyclodiene resistant mixed homozygous and heterozygous NC fleas at 100 mM was determined using contact assay; format: ADME, organism-based; conditions: Pulicinae
Summary of the method: (§1)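 Cat fleas were exposed by contact at 100 mM. The strains were chosen as genetic variants for the cyclodiene resistance allele, to compare insecticidal activity across them. The read-out was percent mortality.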

[5] = In vivo percent mortality of housefly at 100 mM was determined using contact assay; format: ADME, organism-based; conditions: Musca domestica, topical
[6] = In vivo percent mortality of cyclodiene resistant allele-homozygous CO fleas at 100 mM was determined using contact assay; format: ADME, organism-based; conditions: Pulicinae; summary of the method: as §1

Row | Structure (SMILES) | IC50 [1] | Selectivity [3] | further results
1 | CSc1nn(-c2c(Cl)cc(C(F)(F)F)cc2Cl)c(N)c1-c1ccccn1 | Not Active |  | 
2 | CSc1nn(-c2c(Cl)cc(C(F)(F)F)cc2Cl)c(N)c1-c1cncnc1 |  |  | IC50 [2]: Not Active
3 | CSc1nn(-c2c(Cl)cc(C(F)(F)F)cc2Cl)c(N)c1-c1ccc(F)c(Cl)c1 |  | 4 | 
4 | CSc1nn(-c2c(Cl)cc(C(F)(F)F)cc2Cl)c(N)c1-c1ccccc1C(F)(F)F |  | 6000 | mortality at 100000 µM [4]: 0%; mortality at 100000 µM [5]: 3.9%; mortality at 100000 µM [6]: 58.7%
5 | CSc1nn(-c2c(Cl)cc(C(F)(F)F)cc2Cl)c(N)c1I |  | 43 | 
6 | CSc1nn(-c2c(Cl)cc(C(F)(F)F)cc2Cl)c(N)c1-c1ccc(C(C)=O)s1 |  | 25 | 
7 | COc1ccc(-c2c(SC)nn(-c3c(Cl)cc(C(F)(F)F)cc3Cl)c2N)cc1 |  | 180 | 
8 | CSc1nn(-c2c(Cl)cc(C(F)(F)F)cc2Cl)c(N)c1-c1ccc2c(c1)OCO2 |  | 64 | mortality at 100000 µM [4]: 0%; mortality at 100000 µM [5]: 27.6%; mortality at 100000 µM [6]: 1.4%
9 | CSc1nn(-c2c(Cl)cc(C(F)(F)F)cc2Cl)c(N)c1-c1ccc(C)s1 | Not Active |  | 
10 | CSc1nn(-c2c(Cl)cc(C(F)(F)F)cc2Cl)c(N)c1-c1cccs1 |  | 44 | 
11 | CSc1nn(-c2c(Cl)cc(C(F)(F)F)cc2Cl)c(N)c1-c1ccc(C(C)C)cc1 | Not Active |  | 
12 | COc1cccc(-c2c(SC)nn(-c3c(Cl)cc(C(F)(F)F)cc3Cl)c2N)c1 |  | 346 | 
13 | CSc1nn(-c2c(Cl)cc(C(F)(F)F)cc2Cl)c(N)c1-c1cc(C(F)(F)F)cc(C(F)(F)F)c1 |  | 12 | 
14 | CSc1nn(-c2c(Cl)cc(C(F)(F)F)cc2Cl)c(N)c1C#N |  | 500 | 
15 | CSc1ccc(-c2c(SC)nn(-c3c(Cl)cc(C(F)(F)F)cc3Cl)c2N)cc1 |  | 230 | 
16 | CCOC(=O)c1c(SC)nn(-c2c(Cl)cc(C(F)(F)F)cc2Cl)c1N |  | 400 | 
17 | CSc1nn(-c2c(Cl)cc(C(F)(F)F)cc2Cl)c(N)c1C(=O)O |  | 45 | 
18 | CSc1nn(-c2c(Cl)cc(C(F)(F)F)cc2Cl)c(N)c1-c1cccc(Cl)c1 |  | 31 | 
19 | CSc1nn(-c2c(Cl)cc(C(F)(F)F)cc2Cl)c(N)c1-c1cccnc1 | Not Active |  | 
20 | C#Cc1c(SC)nn(-c2c(Cl)cc(C(F)(F)F)cc2Cl)c1N |  | > 10000 | mortality at 100000 µM [4]: 0%; mortality at 100000 µM [5]: 80.1%; mortality at 100000 µM [6]: 2.2%
21 | CSc1nn(-c2c(Cl)cc(C(F)(F)F)cc2Cl)c(N)c1-c1ccccc1C |  | 400 | mortality at 100000 µM [4]: 0%; mortality at 100000 µM [5]: 9.6%; mortality at 100000 µM [6]: 60.8%
22 | CSc1nn(-c2c(Cl)cc(C(F)(F)F)cc2Cl)c(N)c1Br |  | 2500 | 

Row | Structure (SMILES) | IC50 [1] | Selectivity [3] | further results
23 | CSc1nn(-c2c(Cl)cc(C(F)(F)F)cc2Cl)c(N)c1Cl |  | 210 | mortality at 100000 µM [4]: 3.3%; mortality at 100000 µM [5]: 92.8%; mortality at 100000 µM [6]: 32.3%
24 | CSc1nn(-c2c(Cl)cc(C(F)(F)F)cc2Cl)c(N)c1-c1cccc(C(F)(F)F)c1 |  | 5 | 
25 | CSc1nn(-c2c(Cl)cc(C(F)(F)F)cc2Cl)c(N)c1-c1cccc(C(C)(C)C)c1 | Not Active |  | 
26 | CSc1cc(N)n(-c2c(Cl)cc(C(F)(F)F)cc2Cl)n1 |  | 250 | mortality at 100000 µM [4]: 0%; mortality at 100000 µM [5]: 42.4%; mortality at 100000 µM [6]: 4.4%
27 | CSc1nn(-c2c(Cl)cc(C(F)(F)F)cc2Cl)c(N)c1-c1ccsc1 | Not Active |  | 
28 | CSc1nn(-c2c(Cl)cc(C(F)(F)F)cc2Cl)c(N)c1-c1ccc(F)cc1 |  | 20 | 
29 | COc1cc(-c2c(SC)nn(-c3c(Cl)cc(C(F)(F)F)cc3Cl)c2N)cc(OC)c1OC | Not Active |  | 
30 | CSc1ccccc1-c1c(SC)nn(-c2c(Cl)cc(C(F)(F)F)cc2Cl)c1N | Not Active |  | 
31 | CSc1nn(-c2c(Cl)cc(C(F)(F)F)cc2Cl)c(N)c1-c1cccc(C(C)C)c1 | Not Active |  | 
32 | CSc1nn(-c2c(Cl)cc(C(F)(F)F)cc2Cl)c(N)c1-c1ccc(C#N)cc1 |  | 666 | 
33 | COc1ccc(-c2c(SC)nn(-c3c(Cl)cc(C(F)(F)F)cc3Cl)c2N)cc1OC |  | 2000 | 
34 | CSc1nn(-c2c(Cl)cc(C(F)(F)F)cc2Cl)c(N)c1-c1ccccc1 |  | 4 | 
35 | CSc1nn(-c2c(Cl)cc(C(F)(F)F)cc2Cl)c(N)c1-c1nc(C)no1 |  | 9 | mortality at 100000 µM [4]: 0%; mortality at 100000 µM [5]: 95.4%; mortality at 100000 µM [6]: 0%
36 | COc1ccc(-c2c(SC)nn(-c3c(Cl)cc(C(F)(F)F)cc3Cl)c2N)c(OC)c1 |  | 49 | 
37 | CSc1nn(-c2c(Cl)cc(C(F)(F)F)cc2Cl)c(N)c1-c1ccc(Cl)cc1 | Not Active |  | 
38 | CSc1nn(-c2c(Cl)cc(C(F)(F)F)cc2Cl)c(N)c1-c1cc(C)cs1 | Not Active |  | 
39 | CSc1nn(-c2c(Cl)cc(C(F)(F)F)cc2Cl)c(N)c1-c1cnccn1 |  | 45 | mortality at 100000 µM [4]: 89.9%; mortality at 100000 µM [5]: 0%; mortality at 100000 µM [6]: 77.4%
40 | CSc1nn(-c2c(Cl)cc(C(F)(F)F)cc2Cl)c(N)c1-c1ccccc1F | Not Active |  | 
41 | CSc1nn(-c2c(Cl)cc(C(F)(F)F)cc2Cl)c(N)c1-c1ccncc1 | Not Active |  | 
42 | CSc1nn(-c2c(Cl)cc(C(F)(F)F)cc2Cl)c(N)c1-c1ccc(Br)cc1 | Not Active |  | 
43 | CSc1nn(-c2c(Cl)cc(C(F)(F)F)cc2Cl)c(N)c1-c1ccc(C)cc1 |  | 66 | 
44 | CSc1nn(-c2c(Cl)cc(C(F)(F)F)cc2Cl)c(N)c1-c1ccc(Cl)s1 |  | 434 | 
